# Yeast life ext = extends the lifespan of yeast; AID 775; 130,000 compounds, 0.68% hits; inhibition of the nicotinamide effect, % at 10 µM; S. cerevisiae growth with nicotinamide, OD615; deaD strain in restrictive glucose medium;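 active = inhibition above a set limit, placed 3 SD over the median of all compounds, cut at about 26% in these data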;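 note: 0% = nicotinamide-treated wells and 100% = cells grown without nicotinamide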
#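 Material: Modified budding yeast, DeaD strain | Medium: Restrictive glucose medium | Probe or stimulus: 1.5 mM nicotinamide | Dosing: Single dose 10 µM compound, 0.25% DMSO | Times: 48 h at 30 °C | Technique: OD615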
# HCT116 PTEN-null = PTEN-deleted cell growth suppression. viability, % at 10 µM. HCT116 PTEN-null viability, CellTiter-Glo, 60 h; stronger effect = lower value. 140,000 compounds, 1.2% hits;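 active = viability at or below a set limit, 4 SD under the median of all tested compounds, cut at about 3.7% in these data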;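 note: PTEN knockout HCT116 line with beta catenin targeted HCT116 as companion control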
# Yeast growth inh = chemicals that inhibit yeast BB579 growth in restrictive medium (lifespan-shortening candidates); inhibition, % at 10 µM; 140,000 compounds, 0.51% hits; S. cerevisiae BB579 growth, OD615, 48 h;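 active = inhibition above a set limit, 3 SD over the mean compound inhibition, cut at about 44% in these data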
#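 Test system: DeaD yeast strain BB579 / Buffer or medium: restrictive glucose-based CSMM-D medium / Doses: single 10 µM dose / Schedule: 4 h cell preincubation, 48 h compound exposure, 30 °C humidified / Technique: culture absorbance at 615 nm / Controls: amphotericin B positive control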
# HCT116 bCat-KO = beta-catenin-lacking colon tumor cell growth suppression. HCT116 beta-catenin knockout viability, CellTiter-Glo, 60 h; stronger effect = lower value. viability, % at 10 µM. 140,000 compounds, 1.5% hits. AID 818;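 active = viability at or under a set limit, the compound median less 4 SD, cut at about 6% in these data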;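 note: 0% = Hyamine 1622 control at 20 µM and 100% = untreated cell control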
# SDO1 yeast rescue = compounds rescuing growth of sdo1-depleted yeast, bone marrow failure model. S. cerevisiae sdo1-depleted JHY4D growth rescue, OD600 30 h; stronger effect = higher value; pdr5 snq2 efflux-pump mutant strain. z-score at 10 µM. 140,000 compounds, 0.21% hits;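 active = z-score above 3 at both the 24 hr and the 30 hr optical density reads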;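 note: z-score against mean and SD of all compound wells on the same plate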
# Active calls of the source: *; . = not tested or not shown. Shown are actives, neighbours in structure and some others; about 2.8% of the full set was active somewhere.
SMILES,Yeast life ext,HCT116 PTEN-null,Yeast growth inh,HCT116 bCat-KO,SDO1 yeast rescue
COc1ccc(-n2c(C(C)(C)C)csc2=Nc2c(C)n(C)n(-c3ccccc3)c2=O)cc1,6,90,-25,91,1.2
Cc1ccc2nc(C(O)C(O)c3nc4ccc(C)cc4[nH]3)[nH]c2c1 (stereo not drawn),-24,98,-12,109,-0.6
COc1ccc(C2C(C#N)=C(N)Oc3c2sc2nc(C)cc(C)c32)cc1 (stereo not drawn),-9,0.6*,-14,0.9*,-0.52
CCc1nnc(NC(=O)c2cccc(S(=O)(=O)N(C)c3ccccc3)c2)s1,71*,115,-91,93,-0.7
COc1ccc(OC)c2c(C)cc(N3CCN(C(=O)c4ccc(Cl)cc4)CC3)nc12,-13,77,-30,88,-1.9
CCS(=O)(=O)n1nc(-c2ccc(Cl)cc2)nc1SCc1ccccc1,.,94,75*,95,-1.3
Cc1ccc(-c2nnc(SCC(=O)N/N=C/c3ccc(C)s3)n2-c2ccc(C)cc2)cc1,0,69,-24,80,-0.35
C=CCN1C(=O)C(Cc2ccccc2)S/C1=N/N=C/c1cccs1 (stereo not drawn),-1,93,-35,77,-1.3
CN(c1cccc(NC(=O)CN(c2ccc(C34CC5CC(CC(C5)C3)C4)cc2)S(C)(=O)=O)c1)S(C)(=O)=O,0,2.0*,-27,1.9*,-0.11
CCC(C)/C(C)=N/NC(=O)c1ccc(COc2ccc(Cl)c(C)c2)cc1 (stereo not drawn),-8,71,97*,73,-0.86
CC1=NN(c2ccccc2)C(=O)C1C(=O)c1ccccc1 (stereo not drawn),28*,90,-32,96,0.33
CCCCNc1nc(N)nc(-c2cc(Cl)ccc2O)n1,-1,6,8,8,-2.2
Cc1ccc(C)c(NC(=S)c2ccccn2)c1,-30,3.8*,20,2.7*,-0.83
Cc1ccc(/C=C/C(O)=C2/C(=O)N(C)C3(C)CC2c2ccccc2O3)cc1 (stereo not drawn),0,3.0*,-43,5.4*,-1.6
CC(=O)Oc1ccc2c(c1)cc(C)n2C,.,81,-14,96,1.5
CCCCCOC(=O)C1=C(C)N(C)C(=O)NC1c1cc(Br)c(O)c(OC)c1 (stereo not drawn),-8,83,-31,84,-0.75
CCOC(=O)c1cnc(SC)nc1Sc1cc(Cl)ccc1Cl,-7,81,-4,78,-0.28
CC(C)c1nc(SCc2c(F)cccc2Cl)c2c(=O)n(C)c(=O)n(C)c2n1,-10,3.7*,-40,3.5*,0.28
O=C(NC(Nc1nc2ccc([N+](=O)[O-])cc2s1)(C(F)(F)F)C(F)(F)F)c1cccnc1,0,3.0*,-20,2.2*,1.8
Cc1nc2nc(-c3ccco3)[nH]n2c(=O)c1C,-1,.,-32,94,3.6
Cc1ccc(-c2nc3ccccc3s2)cc1NC(=S)NC(=O)/C=C/c1ccco1,-16,7,-53,7,0.53
O=C(Nc1ccccc1)Nc1cc(OCC(F)(F)F)cc(OCC(F)(F)F)c1,8,1.9*,-17,2.2*,-1.4
O=c1/c(=C/c2ccc([N+](=O)[O-])cc2)sc2n1CCCN=2,-17,15,-12,2.1*,0.86
CN(CCNC(=O)c1cc2c(=O)n(C)c3ccccc3c2n1C)Cc1ccccc1,-4,3.3*,4,2.4*,-0.06
CS(=O)(=O)N(Cc1ccccc1)c1ccc(C(=O)NCc2ccccc2)cc1,-7,87,-13,91,0.74
SMILES,Yeast life ext,HCT116 PTEN-null,Yeast growth inh,HCT116 bCat-KO,SDO1 yeast rescue
Cc1cccc(C(=O)N/N=C/c2ccccn2)c1,2,36,-7,38,1.4
CCCCn1c(/N=C/c2ccccc2NS(=O)(=O)c2ccc(C)cc2)nc2ccccc21,68*,59,-38,66,-1.1
N=c1c2c(ncn1Cc1ccco1)Oc1c(ccc3ccccc13)C2c1ccccc1 (stereo not drawn),-3,1.6*,-67,1.3*,-1.6
CS(=O)(=O)NCc1nnc(SCC(=O)NC2CCCCC2)n1-c1ccc(F)cc1,1,113,-32,96,-0.1
CC(C)C(=O)N1CCN(c2ccc(NC(=O)c3ccc4c(c3)OCCO4)cc2Cl)CC1,-20,1.7*,-39,1.3*,-0.81
Cc1nc2c(Br)c3nc(C(F)(F)F)[nH]c3c(Br)c2[nH]1,-11,95,-22,86,-0.44
COc1cc2c(cc1OC)C(SC)=NC(C)(C)C2,.,12,-36,2.2*,0.65
COc1ccc(/C=C/C(O)=C2/C(=O)N(C)C3(C)CC2c2ccccc2O3)cc1 (stereo not drawn),-4,1.4*,-28,1.8*,-1.4
CN(C)S(=O)(=O)c1ccc(Cl)c(NC(=O)COc2ccccc2[N+](=O)[O-])c1,0,98,-15,91,0.5
COc1cc(-c2nnc3sc(-c4cccs4)nn23)cc(OC)c1OC,-10,3.0*,-79,4.0*,-0.22
O=C(NCCF)[C@H]1C[C@@H]1[C@H](NP(=O)(c1ccccc1)c1ccccc1)c1ccccc1,1,99,-15,106,0.72
CCc1ccc2[nH]c(=O)c(CN(Cc3nnnn3C3CCCC3)C3CCCCC3)cc2c1,5,1.6*,-38,1.8*,-1.3
Cc1nn(C)cc1/C=N\NC(=O)c1ccc2c(c1)c(C)c(C)n2Cc1ccccc1,-8,114,-61,101,-1.2
CCCOc1ccc(C(=O)C(c2ccccc2)N2CCOCC2)cc1 (stereo not drawn),10,86,-2,83,-0.01
Nc1ccc(Sc2cnn(-c3ccccc3)c(=O)c2Cl)cc1,-10,61,-21,64,-1.8
COc1cc(C(=O)Oc2ccccc2/C=N/NC(=O)c2ccc(Cl)cc2Cl)cc(OC)c1OC,-4,2.4*,-53,2.7*,-0.7
Cc1c(O)c(S(=O)c2ccccc2)c(=O)n(-c2ccccc2)c1-c1ccccc1 (stereo not drawn),61*,90,-42,100,-0.59
CCOc1ccc(N2C(=O)C(c3ccccc3)=C(c3nc4ccccc4s3)C2NC(C)=O)cc1 (stereo not drawn),-4,67,8,62,-1.1
C/C(=N/NC(N)=S)c1ccccc1[N+](=O)[O-],-21,103,-28,101,-0.09
COc1cccc(/C=N/NC(=O)c2cc3c(OC)cccc3[nH]2)c1O,-5,2.6*,-28,6.0*,1.5
CCCn1c(C(C)NC(C)=O)nc2ccccc21 (stereo not drawn),-2,106,44*,96,0.88
OC(Cn1cncn1)(c1ccccc1)c1ccccc1,-18,88,92*,103,-1.9
NNC(=O)c1ccc(COc2cccc3ccccc23)cc1,-8,86,90*,80,-2.4
COc1ccc(C(=O)On2c(-c3ccc(Br)cc3)nc3ccccc3c2=O)cc1,96*,62,-33,62,-1.6
Cc1ccc(C)c(OCC(O)CN2CCN(CCN3C(=O)c4cccc5cccc(c45)C3=O)CC2)c1 (stereo not drawn),6,1.2*,-50,1.1*,-0.02
CC1CN=C(N(C(=O)Nc2ccccc2)c2ccc(F)cc2)S1 (stereo not drawn),-2,108,-48,92,-0.87
O=C(N/N=C\c1ccc([N+](=O)[O-])s1)c1cncc(Br)c1,-2,1.5*,-20,3.4*,-1.7
NCCNc1ccc([N+](=O)[O-])c(NC2CC2)c1,1,93,-5,83,1.1

# From PubChem
